Results taken from ChEMBL document CHEMBL1146375, “Synthetic studies on novel benzimidazolopeptides with antimicrobial, cytotoxic and anthelmintic potential” (2007).
Converted amounts (≈) assume the structure as drawn.

Assays:
Bacillus subtilis [1] = assay: Antibacterial activity against Bacillus subtilis NCIM 2063 after 18 hrs by disc diffusion method; assay type: functional
Procedure, shortened: (§1)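 Modified Kirby-Bauer disc diffusion. Plates inoculated with spore suspension (about 6 × 10⁴ spores mL^-1). Sterile 6 mm paper discs carried test samples at 10 mg mL^-1; ciprofloxacin disc as reference, DMF disc as negative control. Plates held 18 h at 37 °C. Inhibition zone diameters (mm) averaged over triplicate sets.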

Staphylococcus aureus [2] = assay: Antibacterial activity against Staphylococcus aureus NCIM 2079 after 18 hrs by disc diffusion method; assay type: functional; procedure, shortened: as §1
Pseudomonas aeruginosa [3] = assay: Antibacterial activity against Pseudomonas aeruginosa NCIM 2034 after 18 hrs by disc diffusion method; assay type: functional; procedure, shortened: as §1
Escherichia coli [4] = assay: Antibacterial activity against Escherichia coli NCIM 2065 after 18 hrs by disc diffusion method; assay type: functional; procedure, shortened: as §1
Candida albicans [5] = assay: Antifungal activity against Candida albicans MUCC 29 after 48 hrs by disc diffusion method; assay type: functional
Procedure, shortened: (§2)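 Agar well diffusion on plates inoculated with spore suspension in normal saline from cultures on Sabouraud's broth. Wells punched and loaded with test samples or griseofulvin at 10 mg mL^-1, with DMSO as negative control. Incubated 48 h at 37 °C.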

Microsporum audouinii [6] = assay: Antifungal activity against Microsporum audouinii MUCC 545 after 48 hrs by disc diffusion method; assay type: functional; procedure, shortened: as §2
Trichophyton benhamiae [7] = assay: Antifungal activity against Trichophyton mentagrophytes MUCC 665 after 48 hrs by disc diffusion method; assay type: functional, Arthroderma benhamiae; procedure, shortened: as §2
Aspergillus niger = assay: Antifungal activity against Aspergillus niger MUCC 177 after 48 hrs by disc diffusion method; assay type: functional; procedure, shortened: as §2
Bacillus subtilis [8] = assay: Antibacterial activity against Bacillus subtilis NCIM 2063 after 18 hrs by tube dilution method; assay type: functional; conditions: NCIM 2063, 18 h
Procedure, shortened: (§3)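 Tube dilution MIC. Stock diluted in sterile broth to seven concentrations from 200 to 3.1 […]. Each tube inoculated with one loopful of test bacterium and incubated 18 h at 37 °C. MIC read from presence or absence of growth.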

Staphylococcus aureus [9] = assay: Antibacterial activity against Staphylococcus aureus NCIM 2079 after 18 hrs by tube dilution method; assay type: functional; conditions: NCIM 2079, 18 h; procedure, shortened: as §3
Pseudomonas aeruginosa [10] = assay: Antibacterial activity against Pseudomonas aeruginosa NCIM 2034 after 18 hrs by tube dilution method; assay type: functional; conditions: NCIM 2034, 18 h; procedure, shortened: as §3
Escherichia coli [11] = assay: Antibacterial activity against Escherichia coli NCIM 2065 after 18 hrs by tube dilution method; assay type: functional; conditions: NCIM 2065, 18 h
Candida albicans [12] = assay: Antifungal activity against Candida albicans MUCC 29 after 48 hrs by tube dilution method; assay type: functional
Procedure, shortened: (§4)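 Tube dilution MIC as for bacteria (seven concentrations, 200–3.1 […]), with DMSO in place of DMF. Tubes inoculated with fungal culture and incubated 48 h at 37 °C. MIC read from presence or absence of growth.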

Microsporum audouinii [13] = assay: Antifungal activity against Microsporum audouinii MUCC 545 after 48 hrs by tube dilution method; assay type: functional; procedure, shortened: as §4
Trichophyton benhamiae [14] = assay: Antifungal activity against Trichophyton mentagrophytes MUCC 665 after 48 hrs by tube dilution method; assay type: functional, Arthroderma benhamiae; procedure, shortened: as §4
Eudrilus [15] = assay: Anthelmintic activity against Eudrilus sp. assessed as mean paralyzing time; assay type: functional
Procedure, shortened: (§5)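 Earthworms exposed to test suspensions at 2 mg mL^-1 (0.2% w/v), made by triturating compound with Tween 80 (0.5%) and distilled water, then mechanically stirred 30 min. Mebendazole suspension prepared alike as reference. Paralysis and death times recorded; death confirmed by no movement in 50 °C water. Means from triplicate sets.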

Eudrilus [16] = assay: Anthelmintic activity against Eudrilus sp. assessed as mean death time; assay type: functional
Procedure, shortened: (§6)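 Earthworms exposed to test suspensions at 2 mg mL−1, prepared by triturating compound with Tween 80 (0.5%) and distilled water, stirring 30 min, then diluting to 0.2% w/v. Mebendazole suspension was made the same way. Death was confirmed by moving worms into 50 °C warm water and looking for movement. Mean death time (min) taken from triplicate sets.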

[17] = Anthelmintic activity against Megascoplex konkanensis ICARBC 211 assessed as mean paralyzing time; assay type: functional; procedure, shortened: as §5
[18] = Anthelmintic activity against Megascoplex konkanensis ICARBC 211 assessed as mean death time; assay type: functional; procedure, shortened: as §5
Pontoscolex corethrurus [19] = assay: Anthelmintic activity against Pontoscolex corethrurus ICARBC 408 assessed as mean paralyzing time; assay type: functional; procedure, shortened: as §5
Pontoscolex corethrurus [20] = assay: Anthelmintic activity against Pontoscolex corethrurus ICARBC 408 assessed as mean death time; assay type: functional; procedure, shortened: as §6

Structure (SMILES) | inhibition zone (IZ) (Bacillus subtilis [1]) [mm] | inhibition zone (IZ) (Staphylococcus aureus [2]) [mm] | inhibition zone (IZ) (Pseudomonas aeruginosa [3]) [mm] | inhibition zone (IZ) (Escherichia coli [4]) [mm] | inhibition zone (IZ) (Candida albicans [5]) [mm] | inhibition zone (IZ) (Microsporum audouinii [6]) [mm] | inhibition zone (IZ) (Trichophyton benhamiae [7]) [mm] | inhibition zone (IZ) (Aspergillus niger) [mm] | MIC (Bacillus subtilis [8]) [µg/mL] | MIC (Staphylococcus aureus [9]) [µg/mL] | MIC (Pseudomonas aeruginosa [10]) [µg/mL] | MIC (Escherichia coli [11]) [µg/mL] | MIC (Candida albicans [12]) [µg/mL] | MIC (Microsporum audouinii [13]) [µg/mL] | MIC (Trichophyton benhamiae [14]) [µg/mL] | Time (Eudrilus [15]) [min] | Time (Eudrilus [16]) [min] | TIME [17] [h] | TIME [18] [h] | Time (Pontoscolex corethrurus [19]) [min] | other results
COC(=O)[C@H](C)NC(=O)[C@H](CCCNC(=N)N[N+](=O)[O-])NC(=O)c1cc(-c2nc3cc(C)c(C)cc3[nH]2)ccc1O | 15 | 11 | 22 | 17 | 19 | 11 | 10 | 18 | 6 (≈ 10.6 µM) | 12.5 (≈ 22 µM) | 6 (≈ 10.6 µM) | 12.5 (≈ 22 µM) | 12.5 (≈ 22 µM) | 6 (≈ 10.6 µM) | 6 (≈ 10.6 µM) | 17.35 | 28.54 | 0.279 | 0.423 | 20.38 | Time (Pontoscolex corethrurus [20]): 32.65 min
COC(=O)[C@H](Cc1c[nH]c2ccccc12)NC(=O)c1cc(I)c(-c2nc3cc(C)c(C)cc3[nH]2)c(I)c1 | 16 | 12 | 25 | 19 | 18 | 9 | 12 | 19 | 6 (≈ 8.35 µM) | 12.5 (≈ 17.4 µM) | 6 (≈ 8.35 µM) | 12.5 (≈ 17.4 µM) | 6 (≈ 8.35 µM) | 12.5 (≈ 17.4 µM) | 6 (≈ 8.35 µM) | 13.5 | 24.02 | 0.217 | 0.371 | 17.1 | Time (Pontoscolex corethrurus [20]): 29.29 min
COC(=O)CNC(=O)[C@H](Cc1ccc(O)cc1)NC(=O)[C@H](C)NC(=O)c1cc(I)c(-c2nc3cc(C)c(C)cc3[nH]2)c(I)c1 | 15 | 12 | 20 | 17 | 15 | 9 | 13 | 15 | 6 (≈ 7.29 µM) | 12.5 (≈ 15.2 µM) | 6 (≈ 7.29 µM) | 12.5 (≈ 15.2 µM) | 6 (≈ 7.29 µM) | 12.5 (≈ 15.2 µM) | 12.5 (≈ 15.2 µM) | 27.42 | 45.3 | 0.472 | 0.652 | 34.13 | Time (Pontoscolex corethrurus [20]): 48.24 min
COC(=O)[C@@H]1CCCN1C(=O)[C@@H]1CCCN1C(=O)[C@@H]1CCCN1C(=O)c1cc(-c2nc3ccc([N+](=O)[O-])cc3[nH]2)ccc1O | 14 | 11 | 27 | 17 | 24 | 13 | 17 | 17 | 6 (≈ 9.92 µM) | 12.5 (≈ 20.7 µM) | 6 (≈ 9.92 µM) | 25 (≈ 41.3 µM) | 6 (≈ 9.92 µM) | 6 (≈ 9.92 µM) | 12.5 (≈ 20.7 µM) | 26.67 | 37.44 | 0.425 | 0.569 | 30.59 | Time (Pontoscolex corethrurus [20]): 40.38 min
Cc1cc2nc(-c3ccc(C(=O)N[C@@H](CC(C)C)C(=O)NCC(=O)O)cc3)[nH]c2cc1C | 13 | 10 | 23 | 17 | 19 | 11 | 14 | 17 | 6 (≈ 13.7 µM) | 12.5 (≈ 28.6 µM) | 6 (≈ 13.7 µM) | 12.5 (≈ 28.6 µM) | 6 (≈ 13.7 µM) | 25 (≈ 57.3 µM) | 6 (≈ 13.7 µM) | 32.8 | 40.24 | 0.438 | 0.671 | 36.61 | Time (Pontoscolex corethrurus [20]): 48.39 min
